From PubChem
A selection: hits, their analogues and other compounds. The true share with any hit is near 4.1%.
KCNK3 inh: human KCNK3 channel inhibition, primary screen. CHO-KCNK3 thallium flux, FluxOR fluorescence; hits give low values. O14649. 340,000 compounds, 0.84% hits. B-score at 10 µM;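 active = B-score under library mean minus 4 SD, starting fluorescence ratio at most library mean plus 5 SD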;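 also: more negative B-score means stronger inhibition of thallium flux through KCNK3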
KCNK9 block: inhibitors of human KCNK9 two-pore domain potassium channel. B-score at 10 µM. AID 488922. 310,000 compounds, 1.2% hits. HEK293 KCNK9, FluxOR thallium flux fluorescence; hits give low values;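 active = ratio B-score over 3 SD below the library mean, with starting fluorescence within 5 SD of its mean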;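 also: negative B-score means less thallium flux so channel inhibition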
KCC2 mod: modulates chloride dependent transport by human KCC2. Q9H2X9. KCC2 cells, thallium flux FluoZin-2 fluorescence. B-score of Tl+ flux slope (higher = more flux/activation; lower = inhibition) at 10 µM. 190,000 compounds, 2.2% hits;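 active = thallium flux slope and its plate-corrected score both differing from the plate sample mean at a set confidence after two filtering rounds, in either direction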;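 also: slope of fluorescence scaled to starting intensity during 10 to 20 s after thallium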
hERG protect: compounds protecting human hERG from proarrhythmic drug block; Q12809; CHO-hERG, FluxOR thallium flux, dofetilide IC70 present; activation (rescue from dofetilide block), less the hit threshold, % at 10 µM; 310,000 compounds, 0.51% hits;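 active = activation above the mean of controls blocked by dofetilide plus 5 SD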;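 also: thallium influx through hERG after potassium depolarization seen as dye fluorescence rise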
KCNQ1 pot: potentiators or activators of human KCNQ1 potassium channel | P51787 | B-score at 10 µM | 310,000 compounds, 0.35% hits | CHO-K1 KCNQ1, thallium flux FluxOR fluorescence; hits give high values;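 active = fluorescence ratio B-score, a plate-corrected score, at least three library SD, with initial intensity B-score within 5 SD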
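Doses: Single concentration per compound, DMSO matched to controls | Test system: KCNQ1-transfected CHO-K1 cells | Timing: 90 min dye loading and 20 min compound exposure, both at room temperature | Measured by: Kinetic FluxOR thallium fluorescence, 10-s 1-Hz baseline, 110-s post-stimulus read | Medium: Assay buffer with matched DMSO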
KCNQ1 inh: inhibitors of human KCNQ1 potassium channel; CHO-K1 KCNQ1, FluxOR thallium flux fluorescence; hits give high values; B-score at 10 µM; 310,000 compounds, 1.3% hits; AID 2642;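 active = compounds whose thallium flux B-score, printed positive for inhibition, exceeds three library SD while starting fluorescence stays within three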;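 also: channel opened by potassium depolarization with thallium stimulus after 20 min compound exposure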
KCNK9 inh conf: human KCNK9 inhibitor confirmation; shares compounds with KCNK9 block; inhibition, % at 10 µM; 4,900 compounds, 43% hits; AID 492992; HEK293 KCNK9 cells, FluxOR thallium flux fluorescence;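 active = thallium signal inhibited by more than 5 SD of the compound-free buffer control wells, on both duplicate plates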;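 also: 0% = assay buffer control wells without compound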
Kir2-1 spec: selectivity of KCNK9 modulators against mouse Kir2.1. shares compounds with KCNK9 block. Kir2.1 cells, FluxOR thallium flux fluorescence. inhibition, % at 10 µM. 4,900 compounds, 4% hits. AID 492993;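 active = thallium signal drop more than 5 SD beyond the mean of the no-compound control wells, seen in both duplicate plates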;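 also: signal is fluorescence rise after thallium addition divided by baseline fluorescence; plate controls were assay buffer only for no effect and full block by chlorpromazine control for full effect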
Target sequence (P35561 whole entry, looked up): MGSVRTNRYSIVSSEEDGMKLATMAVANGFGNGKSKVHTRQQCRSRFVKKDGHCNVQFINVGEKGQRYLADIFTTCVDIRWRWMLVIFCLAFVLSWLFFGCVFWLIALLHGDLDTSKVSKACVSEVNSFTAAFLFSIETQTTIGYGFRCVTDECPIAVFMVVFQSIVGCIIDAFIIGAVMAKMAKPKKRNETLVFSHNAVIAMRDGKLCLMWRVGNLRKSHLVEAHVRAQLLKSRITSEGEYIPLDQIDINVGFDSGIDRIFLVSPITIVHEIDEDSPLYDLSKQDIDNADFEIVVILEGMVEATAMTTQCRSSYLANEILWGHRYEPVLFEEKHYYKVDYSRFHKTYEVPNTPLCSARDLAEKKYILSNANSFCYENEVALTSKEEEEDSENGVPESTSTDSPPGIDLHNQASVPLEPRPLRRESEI
KCNK9 uninduced: second counter-screen for KCNK9 modulators: effect in non-induced cells. non-induced KCNK9-HEK293, FluxOR thallium flux. inhibition, % at 10 µM. shares compounds with KCNK9 block. 4,900 compounds, 40% hits;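 active = thallium signal drop beyond 5 SD of the untreated control mean, on both duplicate plates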;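 also: plate controls were buffer only IC0 wells for no effect and SID17386958 at its maximal inhibitory level for full effect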
* = called active by the depositor; i = inactive; . = not tested or not shown.

SMILES	KCNK3 inh	KCNK9 block	KCC2 mod	hERG protect	KCNQ1 pot	KCNQ1 inh	KCNK9 inh conf	Kir2-1 spec	KCNK9 uninduced
Cc1ccc(-c2csc(N(CC3CCCO3)C(=O)c3ccco3)n2)cc1 (stereo not drawn)	i	-8.59*	-0.384	-11.6	i	i	43.0%*	i	33.5%*
COc1c(C)cc(Br)cc1C(=O)Nc1cccc(NC(=O)c2ccco2)c1	-11*	-10.6*	-0.678	-14.6	i	i	67.0%*	i	i
Cc1ccc(-c2cc(-c3ccccc3)[nH]c(=S)c2C#N)cc1	i	i	.	-3.5	i	i	.	.	.
N#CC1(Cc2ccc([N+](=O)[O-])cc2)c2ccccc2C=CN1C(=O)c1ccccc1 (stereo not drawn)	i	-12.1*	-0.463	-3.6	i	i	32.0%*	i	34.0%*
CCN(CCO)Cc1cc(=O)oc2c(C)c(C)ccc12	i	i	-0.939	-1.3	i	i	.	.	.
CCCn1c(SCC(=O)Nc2ccc3c(c2)OCCO3)n[nH]c1=O	i	.	.	.	.	.	.	.	.
Cc1ccc(S(=O)(=O)Nc2ccccc2CNc2ccccn2)cc1	i	i	-0.83	-17.1	i	i	.	.	.
CCSc1nc2sc3c(c2c(=O)[nH]1)CC(C)(CC)OC3 (stereo not drawn)	i	i	-1.14	-5.9	i	i	.	.	.
Cc1cccn2c(=O)c(/C=C(\C#N)S(=O)(=O)c3ccccc3)c(N3CCCCC3)nc12	i	i	-0.485	-8.0	i	i	.	.	.
COC(=O)c1ccc(-c2noc(CN(C)CCC3CCCCO3)n2)cc1 (stereo not drawn)	i	i	0.0222	-5.1	i	i	i	i	i
Cc1cc(C)c2nc(NNC(=O)c3ccc(S(=O)(=O)N4CCCCC4)cc3)sc2c1	i	i	-0.063	-12.2	i	i	i	i	i
COc1ccc2c(c1)-c1c(sn(-c3ccc(OC)c(OC)c3)c1=S)C(C)(C)N2	i	i	-0.089	-3.9	i	i	i	i	i
O=S(=O)(c1cccc(Br)c1)N1CCN(CCc2ccccc2)CC1	i	i	.	-12.0	i	i	i	i	i
Cc1ccccc1-c1nc(CN2CCC(C(=O)NC3CC3)CC2)c(C)o1	i	i	.	-7.2	i	i	.	.	.
CCCCSc1nnc2n(CCc3ccccc3)c(=O)c3c4c(sc3n12)COC(C)(C)C4	i	i	-1.28	-16.1	i	i	i	i	i
O=C(/C=C/c1cccc([N+](=O)[O-])c1)NCCSCc1ccccc1Cl	i	i	-1.83	-12.5	i	i	.	.	.
Fc1cc(Br)ccc1NC(=S)Nc1ccccc1	i	i	0.781	-12.7	i	i	.	.	.
CCCCc1ccc(NC(=O)CN(C)CC(=O)Nc2ccccc2Cl)cc1	i	i	.	-11.2	i	i	i	i	i
CC(SC1=Nc2ccccc2C2CC=NN12)C(=O)NC1(C#N)CCCCC1 (stereo not drawn)	i	-10.1*	.	-16.8	i	i	46.5%*	i	42.5%*
COc1ccc(-c2cc(C(=O)N3CCN(c4ncccn4)CC3)c3ccccc3n2)cc1OC	i	.	.	.	.	.	.	.	.
Cc1ccc(/C=C/C(=O)N2CCC(Cc3ccccc3)CC2)cc1	i	i	-3.39	-14.0	i	i	i	i	25.5%*
CCN(C(=O)COC(=O)CCCc1c[nH]c2ccccc12)c1c(N)n(Cc2ccccc2)c(=O)[nH]c1=O	i	.	.	.	.	.	.	.	.
CCC(=O)N1c2ccc(S(=O)(=O)N3CCN(c4cc(C)ccc4C)CC3)cc2CC1C (stereo not drawn)	i	i	.	-8.9	i	i	i	i	i
COc1c(C)cc(Br)cc1C(=O)NC(=S)Nc1ccc(Cl)c(C(=O)O)c1	i	i	-1.63	-4.8	i	i	i	i	i
COc1ccc(-c2csc(NC(=O)CSc3ncn[nH]3)n2)cc1OC	i	i	0.458	-7.1	i	i	.	.	.
SMILES	KCNK3 inh	KCNK9 block	KCC2 mod	hERG protect	KCNQ1 pot	KCNQ1 inh	KCNK9 inh conf	Kir2-1 spec	KCNK9 uninduced
C=CCc1ccc(O)c(-c2ccc(O)c(CC=C)c2)c1	i	-18.4*	0.333	-17.1	i	i	76.5%*	i	42.5%*
CCc1ccc(CN(C)CC(=O)Nc2ccccc2[N+](=O)[O-])cc1	i	i	0.0556	-13.4	i	i	.	.	.
Cc1cc(C)nc(SCc2nnc(SCc3ccccc3Cl)o2)n1	i	-8.45*	-0.466	-12.1	i	i	47.0%*	i	i
CCOc1ccc2c(c1)-c1c(ssc1=S)C(C)(C)N2C(=O)CSC1=NCCS1	i	-13.2*	0.182	-17.1	i	i	70.0%*	i	33.5%*
CCCCNC(=O)c1c(CSc2ccccc2)noc1C(=O)NCc1ccccc1	i	i	0.211	-6.6	i	i	i	i	i
CC(C)CC(OC(=O)CC1Sc2ccccc2NC1=O)C(=O)NC1CCCC1 (stereo not drawn)	i	-8.94*	.	-6.4	i	i	i	i	i
CCCCC[C@H]1CN(Cc2ccccc2)C(=O)[C@@H]1CC(=O)NCc1ccc(OC)cc1	i	i	.	-8.2	i	i	i	i	28.5%*
CCOC(=O)C1CCN(C(=O)c2ccccc2NC(=O)C2=C(C)OCCS2)CC1	i	i	.	-6.7	i	i	.	.	.
O=S(=O)(N/N=C/c1ccc(Cl)cc1)c1ccc(Cc2ncc(C(F)(F)F)cc2Cl)s1	-9.28*	i	-0.645	-16.5	i	10*	i	i	i
Cn1c(=O)[nH]c(NCCc2ccc(O)cc2)c([N+](=O)[O-])c1=O	i	i	.	-0.3	i	i	.	.	.
COc1ccc(NC(=O)c2ccco2)cc1S(=O)(=O)N1CCCCC1	i	i	.	-5.6	i	i	i	i	i
COC(=O)c1ccccc1NC(=S)NC(=O)COc1ccccc1	i	i	.	-13.8	i	i	.	.	.
CCCCNC(=O)/C(C#N)=C/c1cccnc1	i	i	1.47	-16.7	i	i	.	.	.
